Measured values published in paper PMC8068522 (European journal of nuclear medicine and molecular imaging, 2019).

Legend:
[1] = system: PSMA(+) PC3 PIP cells; assay: cell uptake and internalization; type: cell-based, human; conditions: initially; per 1 million cells
Outline: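 HPLC-purified 177Lu radioligands were incubated with PSMA(+) PC3 PIP cells for 1 h up to 24 h. Total cell-surface uptake and internalized fraction were expressed as percentage incubated dose per 1 million cells, mean ± SD, n = 3. Specificity was checked by blocking with excess (~10 μM) of a known PSMA inhibitor.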

[2] = system: PSMA(+) PC3 PIP tumor; assay: tissue biodistribution, PSMA; type: in vivo, mouse; conditions: 24 h
[3] = system: PSMA(+) PC3 PIP cells; assay: clonogenic survival assay; type: cell-based, human; conditions: 48 h of incubation, colony formation
Outline: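 PSMA(+) PC3 PIP and PSMA(−) PC3 flu cells were exposed to HPLC-purified 177Lu radioligands for 48 h at 37 °C, then scored for colony formation (mean ± SD, n = 3). D0 was the activity concentration (kBq/mL) giving 37% survival.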

[4] = system: PSMA(+) PC3 PIP flank tumor model; assay: PSMA-targeted radionuclide therapy in flank tumor model; type: in vivo, male NOD/SCID mice; conditions: single 111 MBq i.v.
[5] = acute radiotoxicity after 8 weeks; type: in vivo, male NOD/SCID mice; conditions: 8 weeks post-treatment, 111 MBq
Outline: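 Tumour-bearing male NOD/SCID mice (PSMA(+) PC3 PIP flank, ~60–85 mm3, 14–18 days post-inoculation) got one 111 MBq tail-vein dose of 177Lu radioligand or saline. At 8 weeks, n = 3 per group underwent complete blood analysis (haemoglobin, white cells, neutrophils, platelets) and necropsy with H&E anatomic pathology at a phenotyping core.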

For `O=C([O-])CN1CCN(CC(=O)[O-])CCN(CC(=O)NCC2CCC(C(=O)N[C@@H](Cc3ccc4ccccc4c3)C(=O)NCCCC[C@H](NC(=O)N[C@@H](CCC(=O)O)C(=O)O)C(=O)O)CC2)CCN(CC(=O)[O-])CC1.[177Lu+3]` (some centres unmarked) [177Lu-PSMA-617], the “cell uptake within PSMA(+) PC3 PIP cells” value [1] was ~ 40 % of the incubated dose, the kidney uptake [2] was < 0.5 ID/g and the “D0 (37% survival)” value [3] was 24–32 kBq/mL. The median survival [4] was 130 days, the “mice reaching a relative tumor volume > 4 times the initial volume” value [4] was “only one mouse” and the parotid glands pathology [5] was “mild changes”. For the same compound, the platelets [5] was “significantly lower platelets than those in the other treatment groups” and the testes pathology [5] was “most severe degenerative changes and loss of seminiferous epithelium”.
